Data as given in ChEMBL document CHEMBL1126043, “Novel thiazolidine-2,4-diones as potent euglycemic agents” (1992).

Tests used:
Mus musculus [1] = experiment: In vivo euglycemic activity (administered by oral gavage) in C57/6J-ob/ob mice measured by normalization of blood glucose levels at a dose of 5 mg/kg.; type: functional
Mus musculus [2] = experiment: In vivo euglycemic activity (administered by oral gavage) in C57/6J-ob/ob mice by normalization of blood glucose levels at a dose of 10 mg/kg.; type: functional
Outline: (§1)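 Mice bled from retro-orbital sinus into tubes with 2% sodium heparin for baseline glucose, then dosed by oral gavage once daily for 4 days in 0.25% (w/v) methylcellulose in water, no pH adjustment (0.1 mL per 20 g). Bled 24 h after fourth dose. Samples centrifuged 2 min at 10000g. Plasma glucose measured by hexokinase UV method. Results scaled to vehicle (0%) and ciglitazone 50 mg/kg (100%).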

Mus musculus [3] = experiment: In vivo euglycemic activity of the compound (administered by oral gavage) in C57/6J-ob/ob mice is measured by normalization of blood glucose levels at a dose of 25(mg/kg); type: functional; outline: as §1
Mus musculus [4] = experiment: In vivo euglycemic activity (administered by oral gavage) in C57/6J-ob/ob mice by normalization of blood glucose levels at a dose of 0.5 mg/kg.; type: functional; outline: as §1
Mus musculus [5] = experiment: In vivo euglycemic activity (administered by oral gavage) in C57/6J-ob/ob mice by normalization of blood glucose levels at a dose of 1 mg/kg.; type: functional; outline: as §1
Mus musculus [6] = experiment: In vivo euglycemic activity of the compound (administered by oral gavage) in C57/6J-ob/ob mice is measured by normalization of blood glucose levels at a dose of 0.1(mg/kg); type: functional; outline: as §1
Mus musculus [7] = experiment: In vivo euglycemic activity of the compound (administered by oral gavage) in C57/6J-ob/ob mice is measured by normalization of blood glucose levels at a dose of 0.25(mg/kg); type: functional; outline: as §1
Mus musculus [8] = experiment: In vivo euglycemic activity of the compound (administered by oral gavage) in C57/6J-ob/ob mice is measured by normalization of blood glucose levels at a dose of 5(mg/kg)
Mus musculus [9] = experiment: In vivo euglycemic activity of the compound (administered by oral gavage) in C57/6J-ob/ob mice is measured by normalization of blood glucose levels at a dose of 1(mg/kg).; type: functional; outline: as §1
Mus musculus [10] = experiment: In vivo euglycemic activity of the compound (administered by oral gavage) in C57/6J-ob/ob mice is measured by normalization of blood glucose levels at a dose of 2.5(mg/kg); type: functional; outline: as §1
Mus musculus [11] = experiment: In vivo euglycemic activity of the compound (administered by oral gavage) in C57/6J-ob/ob mice is measured by normalization of blood glucose levels at a dose of 10(mg/kg).; type: functional; outline: as §1
Mus musculus [12] = experiment: In vivo euglycemic activity of the compound (administered by oral gavage) in C57/6J-ob/ob mice is measured by normalization of blood glucose levels at a dose of 0.05(mg/kg); type: functional; outline: as §1
Mus musculus [13] = experiment: In vivo euglycemic activity of the compound (administered by oral gavage) in C57/6J-ob/ob mice is measured by normalization of blood glucose levels at a dose of 50(mg/kg); type: functional

| SMILES | Normalization (Mus musculus [1]) | Normalization (Mus musculus [4]) | Normalization (Mus musculus [5]) | also measured |
| --- | --- | --- | --- | --- |
| O=C1NC(=O)C(Cc2ccc3c(c2)CCC(Cc2ccccc2)C3=O)S1 (centres undefined) | 39% | – | – | Normalization (Mus musculus [2]): 54%; Normalization (Mus musculus [3]): 47% |
| COc1c(C)cc(-c2nc(CCC(=O)c3ccc(CC4SC(=O)NC4=O)cc3)c(C)o2)cc1C (centres undefined) | – | 100% | 100% | Normalization (Mus musculus [6]): 75% |
| O=C1NC(=O)C(Cc2ccc(C(=O)/C=C/c3ccc(-c4ccccc4)cc3)cc2)S1 (centres undefined) | – | – | – | Normalization (Mus musculus [2]): 56%; Normalization (Mus musculus [3]): 65% |
| Cc1ccc(-c2nc(CCC(=O)c3ccc(/C=C4\SC(=O)NC4=O)cc3)c(C)o2)o1 | – | 1% | 76% | – |
| Cc1oc(-c2ccccc2)nc1C/C=C/c1ccc(CC2SC(=O)NC2=O)cc1 (centres undefined) | – | 84% | – | Normalization (Mus musculus [6]): 29%; Normalization (Mus musculus [7]): 74% |
| O=C1NC(=O)C(Cc2ccc(C(=O)/C=C/c3ccccc3O)cc2)S1 (centres undefined) | – | – | – | Normalization (Mus musculus [3]): 0% |
| Cc1cc(-c2nc(CCC(=O)c3ccc(CC4SC(=O)NC4=O)cc3)c(C)o2)cc(C)c1O (centres undefined) | – | 30% | 100% | – |
| COc1ccccc1/C=C/C(=O)c1ccc(CC2SC(=O)NC2=O)cc1 (centres undefined) | – | – | – | Normalization (Mus musculus [2]): 66%; Normalization (Mus musculus [8]): 50% |
| Cc1ccc(-c2nc(CCC(=O)c3ccc(CC4SC(=O)NC4=O)cc3)c(C)o2)cc1 (centres undefined) | – | 47% | – | Normalization (Mus musculus [9]): 47%; Normalization (Mus musculus [7]): 15% |
| O=C1NC(=O)C(Cc2ccc(C(=O)CCc3csc(-c4ccccc4)n3)cc2)S1 (centres undefined) | 91% | – | – | Normalization (Mus musculus [10]): 48% |
| Cc1oc(-c2ccc(C(F)(F)F)cc2)nc1CCC(=O)c1ccc(CC2SC(=O)NC2=O)s1 (centres undefined) | – | 27% | 78% | – |
| Cc1oc(-c2ccc3ccccc3c2)nc1CCS(=O)(=O)c1ccc(CC2SC(=O)NC2=O)cc1 (centres undefined) | 0% | – | – | Normalization (Mus musculus [10]): 0% |
| O=C1NC(=O)C(Cc2ccc(C(=O)COc3ccccc3)cc2)S1 (centres undefined) | – | – | – | Normalization (Mus musculus [11]): 7% |
| O=C1NC(=O)C(Cc2ccc(C(=O)/C=C/c3ccccc3)cc2)S1 (centres undefined) | 23% | – | – | Normalization (Mus musculus [2]): 65%; Normalization (Mus musculus [3]): 99% |
| Cc1oc(-c2ccccc2)nc1CC/C(=N\O)c1ccc(CC2SC(=O)NC2=O)cc1 (centres undefined) | 100% | 0% | 99% | – |
| Cc1oc(-c2ccccc2)nc1CCSc1ccc(CC2SC(=O)NC2=O)cc1 (centres undefined) | – | 0% | – | – |
| Cc1oc(-c2cccs2)nc1CCC(=O)c1ccc(CC2SC(=O)NC2=O)cc1 (centres undefined) | – | 71% | 84% | Normalization (Mus musculus [7]): 27% |
| Cc1ccc(-c2nc(CCC(=O)c3ccc(CC4SC(=O)NC4=O)cc3)co2)cc1 (centres undefined) | – | 0% | – | Normalization (Mus musculus [7]): 15% |
| O=C1NC(=O)C(Cc2ccc(C(=O)/C=C/c3ccc(OCc4ccccc4)cc3)cc2)S1 (centres undefined) | 64% | – | – | Normalization (Mus musculus [2]): 57%; Normalization (Mus musculus [3]): 96% |
| Cc1oc(-c2ccc3ccccc3c2)nc1CCC(=O)c1ccc(/C=C2\SC(=O)NC2=O)cc1 | – | 38% | 90% | – |
| O=C1NC(=O)C(Cc2ccc3c(c2)CCC(Cc2ccccc2)O3)S1 (centres undefined) | 48% | – | – | Normalization (Mus musculus [2]): 70%; Normalization (Mus musculus [3]): 91% |
| O=C1NC(=O)C(Cc2ccc(C(=O)CCc3ccccc3)cc2)S1 (centres undefined) | 53% | – | – | Normalization (Mus musculus [2]): 81%; Normalization (Mus musculus [3]): 93% |
| O=C1NC(=O)C(Cc2ccc(C(=O)CCc3coc(-c4ccccc4)n3)cc2)S1 (centres undefined) | – | 30% | – | Normalization (Mus musculus [7]): 52% |
| Cc1oc(-c2ccc(C(F)(F)F)cc2)nc1CCC(=O)c1ccc(CC2SC(=O)NC2=O)cc1 (centres undefined) | – | 69% | 86% | Normalization (Mus musculus [6]): 88%; Normalization (Mus musculus [7]): 81% |

| SMILES | Normalization (Mus musculus [1]) | Normalization (Mus musculus [4]) | Normalization (Mus musculus [5]) | also measured |
| --- | --- | --- | --- | --- |
| Cc1oc(-c2ccccc2)nc1CCC(O)c1ccc(CC2SC(=O)NC2=O)cc1 (centres undefined) | – | 100% | – | Normalization (Mus musculus [12]): 72%; Normalization (Mus musculus [6]): 93%; Normalization (Mus musculus [7]): 85% |
| Cc1ccc(-c2nc(CCC(=O)c3ccc(CC4SC(=O)NC4=O)s3)c(C)o2)cc1 (centres undefined) | – | 27% | 100% | – |
| Cc1oc(-c2ccccc2)nc1CCC(=O)c1ccc(CC2SC(=O)NC2=O)s1 (centres undefined) | 100% | – | 37% | Normalization (Mus musculus [10]): 99% |
| Cc1ccc(-c2nc(CCC(=O)c3ccc(CC4SC(=O)NC4=O)cc3)c(C)o2)o1 (centres undefined) | – | 68% | – | Normalization (Mus musculus [6]): 47%; Normalization (Mus musculus [7]): 87% |
| Cc1oc(-c2ccccc2)nc1CN(C)C(=O)c1ccc(CC2SC(=O)NC2=O)cc1 (centres undefined) | 83% | – | – | Normalization (Mus musculus [10]): 0% |
| COc1ccc(-c2nc(CCC(=O)c3ccc(CC4SC(=O)NC4=O)cc3)c(C)o2)cc1 (centres undefined) | – | 43% | 95% | – |
| Cc1oc(-c2ccccc2)nc1CCC(=O)c1ccc(CC2SC(=O)NC2=O)cc1 (centres undefined) [DARGLITAZONE] | 100% | 97% | 100% | Normalization (Mus musculus [10]): 88%; Normalization (Mus musculus [2]): 100%; Normalization (Mus musculus [6]): 83%; Normalization (Mus musculus [7]): 88% |
| COCc1ccc(/C=C/C(=O)c2ccc(CC3SC(=O)NC3=O)cc2)cc1 (centres undefined) | – | – | – | Normalization (Mus musculus [3]): 0% |
| Cc1oc(-c2ccccc2)nc1CC(=O)Nc1ccc(CC2SC(=O)NC2=O)cc1 (centres undefined) | 64% | – | – | Normalization (Mus musculus [10]): 16% |
| Cc1ccc(-c2nc(C/C=C/c3ccc(CC4SC(=O)NC4=O)s3)c(C)o2)cc1 (centres undefined) | – | 73% | 98% | Normalization (Mus musculus [10]): 90%; Normalization (Mus musculus [7]): 64% |
| CC1(COc2ccc(CC3SC(=O)NC3=O)cc2)CCCCC1 (centres undefined) [CIGLITAZONE] | – | – | – | Normalization (Mus musculus [13]): 100% |
| Cc1oc(-c2ccccc2)nc1CN(c1ccccc1)S(=O)(=O)c1ccc(CC2SC(=O)NC2=O)cc1 (centres undefined) | – | – | – | Normalization (Mus musculus [10]): 32% |
| Cc1oc(-c2ccccc2)nc1CCCc1ccc(CC2SC(=O)NC2=O)cc1 (centres undefined) | – | 37% | – | – |
| Cc1oc(-c2ccccc2)nc1CCC(=O)c1ccc(/C=C2\SC(=O)NC2=O)cc1 | – | 81% | 84% | Normalization (Mus musculus [6]): 43% |
| Cc1nc(-c2ccccc2)sc1CCC(=O)c1ccc(CC2SC(=O)NC2=O)cc1 (centres undefined) | 75% | – | – | Normalization (Mus musculus [10]): 33% |
| Cc1oc(-c2ccccc2)nc1CCS(=O)(=O)c1ccc(CC2SC(=O)NC2=O)cc1 (centres undefined) | 69% | – | 11% | – |
| O=C1NC(=O)C(Cc2ccc(CCCc3ccccc3)cc2)S1 (centres undefined) | 46% | – | – | Normalization (Mus musculus [2]): 77%; Normalization (Mus musculus [3]): 73% |
| Cc1oc(-c2ccccc2)nc1CCC(O)c1ccc(CC2SC(=O)NC2=O)s1 (centres undefined) | 100% | – | 23% | – |
| Cc1ccc(-c2nc(CCC(=O)c3ccc(CC4SC(=O)NC4=O)s3)co2)cc1 (centres undefined) | – | – | 10% | Normalization (Mus musculus [10]): 0% |
| Cc1oc(-c2ccc(C(F)(F)F)cc2)nc1CCC(=O)c1ccc(/C=C2\SC(=O)NC2=O)cc1 | – | 28% | 58% | – |
| Cc1oc(-c2ccc(Cl)cc2)nc1CCC(=O)c1ccc(CC2SC(=O)NC2=O)s1 (centres undefined) | – | – | 51% | Normalization (Mus musculus [10]): 100% |
| Cc1oc(-c2ccccc2)nc1CNC(=O)c1ccc(CC2SC(=O)NC2=O)cc1 (centres undefined) | 50% | – | – | Normalization (Mus musculus [10]): 49% |
| Cc1ccc(-c2nc(CCC(=O)c3ccc(/C=C4\SC(=O)NC4=O)cc3)c(C)o2)cc1 | – | 27% | 0% | – |
| Cc1nc(-c2ccccc2)c(CCC(=O)c2ccc(CC3SC(=O)NC3=O)cc2)s1 (centres undefined) | 61% | – | – | Normalization (Mus musculus [10]): 0% |
